The target in assay [1] is Platelet-activating factor receptor (Mus musculus) (UniProt Q62035). The experiment in a line: Dose required to inhibit PAF-induced mortality by 50% in mice. Type of assay: functional. As to conditions: Mus sp. Put shortly: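 Male Swiss mice (22-26 g), groups of 10; test compound given po (20 mL/kg), controls 1% Tween 80. 60 min later, C18-PAF 100 µg/kg plus propanolol 1 mg/kg injected into a lateral tail vein. Mortality scored 2 h after PAF; % inhibition vs controls. ID50 from linear regression of one curve, ≥4 points. Initial dose 3 mg/kg; further doses only if >50% inhibition.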

The target in assay [2] is Platelet-activating factor receptor (Rattus norvegicus) (UniProt P46002). Kind of assay: Intravenous dose required to reduce the arterial blood pressure caused by PAF by 50% in rats. Type of assay: functional. Put shortly:
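Male Sprague-Dawley rats (180-220 g) under pentobarbital anesthesia (50 mg/kg ip); carotid blood pressure recorded. Compound in saline given iv (femoral vein) 3 min before PAF 0.5 µg/kg iv; controls got vehicle. % inhibition of hypotension vs controls. ID50 from linear regression of one curve, ≥4 doses, each the mean of ≥2 independent experiments.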

Sequence of Platelet-activating factor receptor (Mus musculus) (Q62035 whole entry): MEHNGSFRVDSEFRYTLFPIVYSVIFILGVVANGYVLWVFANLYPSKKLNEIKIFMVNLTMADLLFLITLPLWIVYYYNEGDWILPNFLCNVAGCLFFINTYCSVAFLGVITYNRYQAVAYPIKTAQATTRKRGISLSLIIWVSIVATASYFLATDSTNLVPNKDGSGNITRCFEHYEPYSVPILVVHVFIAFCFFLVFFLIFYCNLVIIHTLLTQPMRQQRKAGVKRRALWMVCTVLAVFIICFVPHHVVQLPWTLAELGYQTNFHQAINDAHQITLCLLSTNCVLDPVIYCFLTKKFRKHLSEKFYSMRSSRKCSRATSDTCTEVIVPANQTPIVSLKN
Sequence of Platelet-activating factor receptor (Rattus norvegicus) (P46002 whole entry): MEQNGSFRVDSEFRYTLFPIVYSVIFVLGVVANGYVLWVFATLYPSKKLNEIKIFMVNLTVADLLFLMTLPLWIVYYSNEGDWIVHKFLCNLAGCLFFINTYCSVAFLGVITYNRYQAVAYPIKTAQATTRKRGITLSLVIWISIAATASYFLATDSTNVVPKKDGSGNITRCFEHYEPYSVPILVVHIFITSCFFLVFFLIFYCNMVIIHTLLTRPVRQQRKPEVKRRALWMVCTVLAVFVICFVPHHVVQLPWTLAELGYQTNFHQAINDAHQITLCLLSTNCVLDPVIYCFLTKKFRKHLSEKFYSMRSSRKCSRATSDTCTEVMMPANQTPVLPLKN

For `Cc1ncccc1C(C#N)N1CCN(C(=O)C(C)(C)C(F)(c2ccccc2)c2ccccc2)CC1` (stereo not drawn), the ID50 in assay [1] was more than 3 mg/kg; in assay [2] it was 0.34 mg/kg. The compound `Cc1ncccc1C(C#N)N1CCN(C(=O)CC(NC(N)=O)c2ccccc2)CC1` (stereo not drawn) came in with an ID50 in assay [1] of more than 3 mg/kg.

Turning to `CC(=O)NC(CC(=O)N1CCN(C(C#N)c2cccnc2C)CC1)c1ccccc1` (stereo not drawn), the ID50 in assay [1] amounted to 0.09 mg/kg; in assay [2], 0.035 mg/kg. Taken in the same sequence, the figures for `Cc1ncccc1C(C#N)N1CCN(C(=O)CC(NCc2cccnc2)c2ccccc2)CC1` (stereo not drawn) were more than 3 mg/kg and 0.029 mg/kg.

Regarding `CCc1ncccc1C(C#N)N1CCN(C(=O)CNC(c2ccccc2)c2ccccc2)CC1` (stereo not drawn), the values for the ID50 in assay [1] and in assay [2] were 0.7 mg/kg and 0.063 mg/kg, respectively. Taken in the same sequence, the figures for `CC(=O)N(CC(=O)N1CCN(C(C#N)c2cccnc2C)CC1)C(c1ccccc1)c1ccccc1` (stereo not drawn) were 2 mg/kg and 0.039 mg/kg. In the same order, the values of `COC(=O)N(Cc1ccccc1)C(CC(=O)N1CCN(C(C#N)c2cccnc2C)CC1)c1ccccc1` (stereo not drawn) are 3 mg/kg and 0.066 mg/kg. As to `CNC(CC(=O)N1CCN(C(C#N)c2cccnc2C)CC1)c1ccccc1` (stereo not drawn), the ID50 in assay [1] came to 3 mg/kg; in assay [2], 0.067 mg/kg. Taken in the same sequence, the figures for `Cc1ncccc1C(C#N)N1CCN(C(=O)CC(C)(O)c2ccccc2)CC1` (stereo not drawn) were more than 3 mg/kg and 0.029 mg/kg.

`CNC(=O)C(CC(=O)N1CCN(C(C#N)c2cccnc2C)CC1)c1ccccc1` (stereo not drawn): the results for the ID50 in assay [1] and in assay [2] were 0.78 mg/kg and 0.05 mg/kg, respectively. `Cc1ncccc1C(C#N)N1CCN(C(=O)CON=C(c2ccccc2)c2ccccc2)CC1` (stereo not drawn): the ID50 was more than 3 mg/kg in assay [1] and 0.071 mg/kg in assay [2]. `Cc1ncccc1C(C#N)N1CCN(C(=O)C[S+]([O-])C(c2ccccc2)c2ccccc2)CC1` (stereo not drawn): the results for the ID50 in assay [1] and in assay [2] were more than 3 mg/kg and 0.034 mg/kg, respectively. In turn, `C#CCNC(CC(=O)N1CCN(C(C#N)c2cccnc2C)CC1)c1ccccc1` (stereo not drawn) registered an ID50 in assay [1] of 3 mg/kg.

Take `Cc1ncccc1C(C#N)N1CCN(C(=O)/C=C(/c2ccccc2)C(F)(F)F)CC1` (stereo not drawn): the ID50 in assay [1] is more than 3 mg/kg. For the compound `Cc1ncccc1C(C#N)N1CCN(C(=O)CC(c2ccccc2)C(F)(F)F)CC1` (stereo not drawn), the ID50 in assay [1] is more than 3 mg/kg; in assay [2], 0.023 mg/kg. Taken in the same sequence, the figures for `Cc1ncccc1C(C#N)N1CCN(C(=O)CC(NC(=O)c2ccccc2)c2ccccc2)CC1` (stereo not drawn) were more than 3 mg/kg and 0.056 mg/kg.

On to `Cc1ncccc1C(C#N)N1CCN(C(=O)CC(c2ccccc2)n2cccc2)CC1` (stereo not drawn), for which the results for the ID50 in assay [1] and in assay [2] were 1 mg/kg and 0.014 mg/kg, respectively. In the same order, the values of `Cc1ncccc1C(C#N)N1CCN(C(=O)CNC2c3ccccc3-c3ccccc32)CC1` (stereo not drawn) are more than 3 mg/kg and 0.085 mg/kg. In the same order, the values of `Cc1ncccc1C(C#N)N1CCN(C(=O)CC(c2ccccc2)N2CCCC2=O)CC1` (stereo not drawn) are 0.13 mg/kg and 0.026 mg/kg.

Consider `Cc1ncccc1C(C#N)N1CCN(C(=O)CC(O)(c2ccccc2)c2ccccc2)CC1` (stereo not drawn), for which the ID50 in assay [1] is 0.69 mg/kg; in assay [2], 0.039 mg/kg. In the same order, the values of `Cc1ncccc1C(C#N)N1CCN(C(=O)CS(=O)(=O)C(c2ccccc2)c2ccccc2)CC1` (stereo not drawn) are more than 3 mg/kg and 0.11 mg/kg. Consider `Cc1ncccc1C(C#N)N1CCN(C(=O)CC(NC(=O)OC(C)(C)C)c2ccccc2)CC1` (stereo not drawn), for which the ID50 in assay [1] came out at 1.2 mg/kg; in assay [2], 0.049 mg/kg. With `Cc1ncccc1C(CO)N1CCN(C(=O)CC(c2ccccc2)c2ccccc2)CC1` (stereo not drawn), the ID50 in assay [1] was more than 3 mg/kg.

Regarding `CO/N=C(/C)C(c1cccnc1C)N1CCN(C(=O)CC(c2ccccc2)c2ccccc2)CC1` (stereo not drawn), the ID50 in assay [1] was more than 3 mg/kg. On the same count and under the same terms, then `C#CC(c1cccnc1C)N1CCN(C(=O)CNC(c2ccccc2)c2ccccc2)CC1` (stereo not drawn), with more than 3 mg/kg; and `CCOC(=O)C(c1cccnc1C)N1CCN(C(=O)CC(c2ccccc2)c2ccccc2)CC1` (stereo not drawn), with more than 30 mg/kg; and `Cc1ncccc1C(C#N)N1CCN(C(=O)[C@@H](C)NC(c2ccccc2)c2ccccc2)CC1` (stereo partly drawn), with more than 3 mg/kg. In assay [2], `Cc1ncccc1C(C#N)N1CCN(C(=O)CC(c2ccccc2)N2CCCC2)CC1` (stereo not drawn) registered an ID50 of 0.22 mg/kg. On to `C=CCNC(CC(=O)N1CCN(C(C#N)c2cccnc2C)CC1)c1ccccc1` (stereo not drawn), for which, in assay [1], the ID50 amounted to 1 mg/kg.

Values taken from ChEMBL document CHEMBL1126841, “Synthesis and structure-activity relationships of 1-acyl-4-((2-methyl-3-pyridyl)cyanomethyl)piperazines as PAF antagonists” (J Med Chem, 1993).
